Experimental data reported in ChEMBL document CHEMBL1134684, “Phenoxypropoxybiguanides, prodrugs of DHFR-inhibiting diaminotriazine antimalarials” (J Med Chem, 2001).
Converted amounts (≈) assume the structure as drawn.

Legend:
Mus musculus [1] = species on record: Mus musculus; experiment: Dose needed to increase the 100% survival of treated animals (mouse), to twice the number of days; format: ADME, organism-based; conditions: in vivo
[2] = In vivo antimalarial activity against Plasmodium berghei in mice (Mus musculus) after 6 days; format: functional; conditions: 144 h
Procedure, shortened: (§1)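 Male or female CD-1 mice (4-5 weeks, 20-25 g) infected ip on day 0 with 5 × 10⁴ P. berghei KBG-173 parasitized erythrocytes. Oral doses in 0.5% hydroxyethylcellulose/0.1% Tween-80, given bid 6 h apart on days 3, 4 and 5, computed as free base. Giemsa-stained tail-blood smears on day 6 give % infected RBC. ED90 is the dose reducing parasitemia to 10% of untreated infected controls.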

Mus musculus [3] = species on record: Mus musculus; experiment: Dose required for 100%, 31 day survival of Plasmodium berghei inoculated mice (Mus musculus).; format: ADME, organism-based; conditions: in vivo, 744 h
Procedure, shortened: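 Same mouse P. berghei KBG-173 model, with ip infection on day 0 and oral bid treatment on days 3, 4 and 5. The experiment runs 31 days. The complete survival dose is the dose at which all animals are alive on day 31.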

Plasmodium falciparum [4] = experiment: In vitro antimalarial activity against Plasmodium falciparum W2; format: functional, organism-based
Procedure, shortened: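 Chloroquine-, quinine-, sulfadoxine- and pyrimethamine-resistant Indochina W-2 clone tested in a semiautomated microdilution assay. Graded drug concentrations incubated 66 h in medium with physiological folic acid. Read-out is inhibition of radiolabeled hypoxanthine incorporation.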

Plasmodium falciparum [5] = experiment: In vitro antimalarial activity against Plasmodium falciparum K1; format: functional
Procedure, shortened: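 K1 parasites synchronized with 5% sorbitol. Drugs in methanol or DMSO, 2-fold serially diluted. Cultures at 2% hematocrit and 0.5% parasitemia (>95% rings) in 10% human serum under 5% O₂/5% CO₂/90% N₂ at 37.5 °C for 24-30 h. Romanowsky-stained thick films scored. MIC is the lowest concentration preventing >90% maturation to normal schizonts.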

Mus musculus [6] = experiment: Compound was tested in vivo for antimalarial activity against Plasmodium berghei in mice (Mus musculus) after 6 days of administration (ED90 is the dose necessary to reduce the percentage of infected cells to 10% of the level found in the infected untreated controls); format: functional; conditions: 144 h; procedure, shortened: as §1
Mus musculus [7] = species on record: Mus musculus; experiment: Dose required by the animals(mouse) to survive after 31 days; format: ADME, organism-based; conditions: in vivo, 744 h
Procedure, shortened: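 P. berghei KBG-173 in male or female CD-1 mice (4-5 weeks, 20-25 g), infected ip on day 0 with 5 × 10⁴ parasitized erythrocytes. Oral doses in 0.5% hydroxyethylcellulose/0.1% Tween-80 (10 mL/kg, free base), bid 6 h apart on days 3-5. Experiment run 31 days; complete survival dose = dose at which all animals survive to day 31.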

Row | SMILES | ED (Mus musculus [1]) | ED90 [2] | Dose (Mus musculus [3]) | IC50 (Plasmodium falciparum [4]) | IC90 (Plasmodium falciparum [5]) | other results
1 | CC(C)/N=C(N)/N=C(\N)NOCCCOc1cccc2ccccc12.Cl | 185 mg/kg | > 256 mg/kg | 495 mg/kg |  |  | 
2 | CC(C)/N=C(N)/N=C(\N)NOCCCSc1ccc(F)cc1.Cl | 109 mg/kg | 70 mg/kg | 183 mg/kg |  |  | 
3 | Cc1ccc(SCCCON/C(N)=N/C(N)=N/C(C)C)cc1.Cl | 117 mg/kg | 92 mg/kg | 265 mg/kg |  |  | 
4 | Cc1cc(C)c(C)c(OCCCON/C(N)=N/C(N)=N/C(C)C)c1.Cl | > 128 mg/kg | < 128 mg/kg |  |  |  | 
5 | CC(C)/N=C(N)/N=C(\N)NOCCCOc1cc(F)cc(F)c1F.Cl | 107 mg/kg | 74 mg/kg | 180 mg/kg |  |  | 
6 | CC(C)/N=C(N)/N=C(\N)NOCCCOc1cc(F)c(F)cc1F.Cl | 71 mg/kg | 18 mg/kg | 128 mg/kg |  |  | 
7 | CC(C)/N=C(N)/N=C(\N)NOCCCOc1ccc2ccccc2c1.Cl | < 128 mg/kg | < 128 mg/kg |  |  |  | 
8 | Cc1ccc(OCCCON/C(N)=N/C(N)=N/C(C)C)cc1C.Cl | > 128 mg/kg | > 128 mg/kg |  |  |  | 
9 | Cc1cc(OCCCON/C(N)=N/C(N)=N/C(C)C)ccc1C(C)C.Cl | 128 mg/kg | < 128 mg/kg |  |  |  | 
10 | Cc1ccc(OCCCON/C(N)=N/C(N)=N/C(C)C)c(C)c1.Cl | 170 mg/kg | 120 mg/kg | 235 mg/kg |  |  | 
11 | CC1(C)N=C(N)N=C(N)N1OCCCOc1cccc(C(F)(F)F)c1.Cl |  |  |  | 0.0299 ng/mL | 2.5 ng/mL | 
12 | Cc1cccc(OCCCON2C(N)=NC(N)=NC2(C)C)c1.Cl |  |  |  | 0.0416 ng/mL | 0.37 ng/mL | 
13 | CC1(C)N=C(N)N=C(N)N1OCCCOc1ccc(Br)cc1.Cl |  |  |  |  | 0.4 ng/mL | 
14 | CC1(C)N=C(N)N=C(N)N1OCCCOc1ccc(F)cc1.Cl |  |  |  |  | 0.63 ng/mL | 
15 | CC1(C)N=C(N)N=C(N)N1OCCCSc1ccc(F)cc1.Cl |  |  |  | 0.0222 ng/mL | 1.25 ng/mL | 
16 | COc1ccc(OCCCON2C(N)=NC(N)=NC2(C)C)cc1.Cl |  |  |  | 0.0342 ng/mL | 0.32 ng/mL | 
17 | CC1(C)N=C(N)N=C(N)N1OCCCOc1cc(F)cc(F)c1F.Cl |  |  |  | 0.0301 ng/mL | 0.63 ng/mL | 
18 | CC1(C)N=C(N)N=C(N)N1OCCCOc1cc(F)c(F)cc1F.Cl |  |  |  | 0.032 ng/mL | 0.94 ng/mL | 
19 | Cc1cc(OCCCON2C(N)=NC(N)=NC2(C)C)ccc1C(C)C.Cl |  |  |  | 0.0719 ng/mL | 11.7 ng/mL | 
20 | COc1cc(OCCCON2C(N)=NC(N)=NC2(C)C)cc(OC)c1OC.Cl |  |  |  | 0.211 ng/mL | 1.25 ng/mL | 
21 | CCc1ccc(OCCCO/N=C(N)/N=C(\N)NC(C)C)cc1.Cl | 158 mg/kg | 96 mg/kg | 505 mg/kg |  |  | 
22 | CC1(C)N=C(N)N=C(N)N1OCCCOc1ccc([N+](=O)[O-])cc1.Cl |  |  |  | 0.0299 ng/mL | 0.32 ng/mL | 
23 | CC(C)/N=C(N)/N=C(\N)NOCCCOc1cccc(C(F)(F)F)c1.Cl | 73 mg/kg | 27 mg/kg | 140 mg/kg |  |  | 
24 | Cc1cccc(OCCCON/C(N)=N/C(N)=N/C(C)C)c1.Cl | > 128 mg/kg | > 128 mg/kg |  |  |  | 
25 | COc1ccc(OCCCO/N=C(N)/N=C(\N)NC(C)C)cc1.Cl | > 128 mg/kg | > 128 mg/kg |  |  |  | 
26 | Cc1ccc(OCCCON/C(N)=N/C(N)=N/C(C)C)cc1.Cl | 265 mg/kg | 113 mg/kg | 445 mg/kg |  |  | 
27 | CC(C)/N=C(N)/N=C(\N)NOCCCOc1ccc(C(C)(C)C)cc1.Cl | 460 mg/kg | > 128 mg/kg | 1480 mg/kg |  |  | 
28 | CC(C)/N=C(N)/N=C(\N)NOCCCOc1ccc(F)cc1F.Cl | > 128 mg/kg | > 128 mg/kg |  |  |  | 

Row | SMILES | ED (Mus musculus [1]) | ED90 [2] | Dose (Mus musculus [3]) | IC50 (Plasmodium falciparum [4]) | IC90 (Plasmodium falciparum [5]) | other results
29 | CC(C)/N=C(N)/N=C(\N)NOCCCOc1ccc(F)c(F)c1.Cl | 27 mg/kg | < 16 mg/kg | 77 mg/kg |  |  | 
30 | CC(C)/N=C(N)/N=C(\N)NOCCCOc1ccccc1.Cl | 165 mg/kg | 124 mg/kg | 540 mg/kg |  |  | 
31 | CC1(C)N=C(N)N=C(N)N1OCCCOc1ccc2ccccc2c1.Cl |  |  |  | 0.0333 ng/mL | 1.56 ng/mL | 
32 | CC1(C)N=C(N)N=C(N)N1OCCCOc1ccc(F)c(F)c1.Cl |  |  |  | 0.0332 ng/mL | 0.38 ng/mL | 
33 | CC1(C)N=C(N)N=C(N)N1OCCCOc1ccc(F)cc1F.Cl |  |  |  | 0.0285 ng/mL | 0.42 ng/mL | 
34 | CC1(C)N=C(N)N=C(N)N1OCCc1cccc(C(F)(F)F)c1.Cl |  |  |  | 0.184 ng/mL | 40 ng/mL | 
35 | CC(C)/N=C(N)/N=C(\N)NOCc1ccc(Cl)c(Cl)c1 | 22 mg/kg | < 8 mg/kg | 32 mg/kg |  |  | 
36 | N=C(NOCCCOc1cc(Cl)c(Cl)cc1Cl)NC(=N)NC1CCCCC1 | 275 mg/kg | > 256 mg/kg | 470 mg/kg |  |  | 
37 | CC(C)/N=C(N)/N=C(\N)NOCCCSc1cc(Cl)ccc1Cl | > 128 mg/kg | < 128 mg/kg |  |  |  | 
38 | CC1(C)N=C(N)N=C(N)N1OCCCSc1ccc(Cl)cc1 |  |  |  | 0.0288 ng/mL (≈ 0.0842 nM) | 2.08 ng/mL (≈ 6.08 nM) | 
39 | CC(C)/N=C(N)/N=C(\N)NOCCCOc1ccc(F)cc1 | 30 mg/kg | < 16 mg/kg | 90 mg/kg |  |  | 
40 | CC(C)/N=C(N)/N=C(\N)NOCCCOc1ccc(Br)cc1 | 64 mg/kg | < 32 mg/kg | 135 mg/kg |  |  | 
41 | CC(C)/N=C(N)/N=C(\N)NOCCCSc1ccc(Cl)cc1 | 112 mg/kg | 73 mg/kg | 182 mg/kg |  |  | 
42 | CC(C)/N=C(N)/N=C(\N)NOCCCOc1ccc(Cl)cc1Cl | 28 mg/kg | 17 mg/kg | 64 mg/kg |  |  | 
43 | CC(C)NC(=N)NC(=N)NOCCCOc1ccc(Cl)cc1 | 26 mg/kg | < 16 mg/kg | 79 mg/kg |  |  | 
44 | CC(C)NC(=N)NC(=N)NOCCCOc1cc(Cl)c(Cl)cc1Cl | 30 mg/kg | < 16 mg/kg | 76 mg/kg |  |  | 
45 | CC1(C)N=C(N)N=C(N)N1OCCOc1cc(Cl)c(Cl)cc1Cl |  |  |  | 0.278 ng/mL (≈ 0.73 nM) | 40 ng/mL (≈ 105 nM) | 
46 | CC1(C)N=C(N)N=C(N)N1OCCCSc1cc(Cl)ccc1Cl |  |  |  | 0.0254 ng/mL (≈ 0.0675 nM) | 2.08 ng/mL (≈ 5.53 nM) | 
47 | CCCCCCCCCC1N=C(N)N=C(N)N1OCCCOc1cc(Cl)c(Cl)cc1Cl (centres undefined) |  |  |  | > 0.5 ng/mL | > 640 ng/mL | 
48 | CC1(C)N=C(N)N=C(N)N1OCCCOc1cc(Cl)c(Cl)cc1Cl |  |  |  | 0.047 ng/mL (≈ 0.119 nM) | 1.43 ng/mL (≈ 3.62 nM) | 
49 | CC1(C)N=C(N)N=C(N)N1OCCCOc1ccc(Cl)cc1 |  |  |  |  | 0.63 ng/mL (≈ 1.93 nM) | 
50 | CC1(C)NC(N)=NC(=N)N1OCCCOc1ccc(Cl)cc1Cl |  |  |  | 0.0379 ng/mL (≈ 0.105 nM) | 1.67 ng/mL (≈ 4.64 nM) | 
51 | N=C1N=C(N)NC2(CCCCC2)N1OCCCOc1cc(Cl)c(Cl)cc1Cl |  |  |  | 0.113 ng/mL (≈ 0.26 nM) | 66.7 ng/mL (≈ 153 nM) | 
52 | CC(C)NC(=N)NC(=N)NOCCCOc1ccc(Cl)c(Cl)c1 | 16 mg/kg | < 16 mg/kg | 33 mg/kg |  |  | 
53 | CCN(CC)CCCC(C)Nc1ccnc2cc(Cl)ccc12 (centres undefined) [CHLOROQUINE] |  |  |  |  |  | ED90 (Mus musculus [6]): 3 mg/kg; Complete survival dose (Mus musculus [7]): 256 mg/kg
54 | CC1(C)N=C(N)N=C(N)N1c1ccc(Cl)cc1 [CYCLOGUANIL] |  |  |  | > 0.5 ng/mL | 152 ng/mL (≈ 604 nM) | 
55 | CCc1nc(N)nc(N)c1-c1ccc(Cl)cc1 [PYRIMETHAMINE] |  |  |  |  | 1740 ng/mL (≈ 7020 nM) | ED90 (Mus musculus [6]): 1.2 mg/kg; Complete survival dose (Mus musculus [7]): 400 mg/kg
